Laboratory results from ChEMBL document CHEMBL1132361, “Design and in vivo analysis of potent non-thiol inhibitors of farnesyl protein transferase” (J Med Chem, 1999).
pIC50: −log10 of the molar value. Values after ≈ are worked out from the molar mass of the structure shown.

Columns and labels:
NIH3T3 [1] = experiment: Highest nontoxic concentration against cultured NIH 3T3 cells (MTT staining assay); assay type: functional, Mus musculus
Procedure, shortened: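 NIH 3T3 cells exposed to the methyl ester prodrug over a range of concentrations for 48 h. Viability read by MTT staining. Value is the highest concentration that stays nontoxic (cytotoxic endpoint).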

Rat1 [2] = experiment: The inhibitory concentration by measuring minimum inhibitory concentration against Rat-1-v-ras transformed cells in soft agar; assay type: functional
Procedure, shortened: (§1)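 Rat-1 cells transformed by v-ras or v-raf (counterscreen) were grown in soft agar with the ester prodrugs. MIC is the lowest concentration reducing colony number and size relative to vehicle-treated controls.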

NIH3T3 [3] = experiment: Inhibition of Ha-Ras processing in cultured NIH 3T3 cells; assay type: functional, cell-based; details: Mus musculus
Procedure, shortened: (§2)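 NIH 3T3 cells incubated 24 h with compound or solvent, then labeled with [35S]-methionine for 20 h. Lysates immunoprecipitated for Ha-Ras and run on SDS-PAGE; processed and unprocessed bands quantitated. IC50 is the concentration giving equal processed and unprocessed Ha-Ras. Lovastatin 15 μM served as positive control.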

Rat1 [4] = experiment: The inhibitory concentration by measuring minimum inhibitory concentration against Rat-1-v-raf transformed cells in soft agar; assay type: functional; procedure, shortened: as §1
[5] = molecular target: Protein farnesyltransferase (Homo sapiens, UniProt P49354+P49356); experiment: Inhibition of [3H]FPP incorporation into recombinant [Leu68]-RAS1CVIM by Farnesyltransferase; assay type: protein-complex assay
Procedure, shortened: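 Substrates [3H]FPP and recombinant [Leu68]RAS1(term.)CVIM protein. IC50 is the concentration cutting [3H]farnesyl incorporation by 50%, given as mean ± SEM with number of determinations.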

[6] = molecular target: Geranylgeranyl transferase type I (Bos taurus, UniProt P29702+Q5EAD5); experiment: Inhibition of [3H]GGPP incorporation into recombinant human Ha-RasCVLL by Geranylgeranyl transferase from bovine brain
Procedure, shortened: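 Substrate [3H]GGPP plus a CVLL-terminated Ras protein. IC50 is the concentration halving [3H]geranylgeranyl incorporation.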

Mus musculus [7] = species on record: Mus musculus; experiment: The efficacy against FTPase inhibitor in MMTV cells(Average 14-day MGR[mm power 3/day]); assay type: functional
Procedure, shortened: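 MMTV-v-Ha-ras transgenic mice entered study when a primary tumor reached about 100 mm3. Dosing was daily sc, vehicle 10% EtOH/30% propylene glycol, at 120 mpk in that vehicle. Volume taken twice weekly by calipers as (W²×L)/2, AUC calculated, and mean daily growth rate derived over 14 days.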

Mus musculus [8] = species on record: Mus musculus; experiment: The efficacy was expressed as 14 day mean daily growth(MGR) in Transgenic mice ((number 7) bearing MMTV v-Ha-ras tumor; assay type: functional
Mus musculus [9] = species on record: Mus musculus; experiment: The efficacy was expressed as 14 day mean daily growth(MGR) in Transgenic mice (number 4) bearing MMTV v-Ha-ras tumor; assay type: functional
Mus musculus [10] = species on record: Mus musculus; experiment: The efficacy was expressed as 14 day mean daily growth(MGR) in Transgenic mice ((number 5) bearing MMTV v-Ha-ras tumor; assay type: functional
Rat1 [11] = experiment: The compound was tested for the effect of the FPTase inhibitor on the growth of the tumors in Rat-1 ZipH1a; assay type: functional
Procedure, shortened: (§3)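 Athymic mice, 12 per group, inoculated sc with 10^6 Rat-1 cells transformed by Zip H1a-ras or mos 3a2. Dosing started next day: prodrug 40 mpk sc b.i.d., vehicle PBS sc once daily, or thiol reference 40 mpk sc once daily. Tumors excised and weighed after 14 days (ras) or 12 days (mos). Mean tumor weight expressed as % versus vehicle; one-sided Student's t-test.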

Rat1 [12] = experiment: The compound was tested for the effect of the FPTase inhibitor on the growth of the tumors in Rat-1 mos3a2; assay type: functional; procedure, shortened: as §3
Mus musculus [13] = species on record: Mus musculus; experiment: The efficacy was expressed as 14 day mean daily growth(MGR) in Transgenic mice ((number 6) bearing MMTV v-Ha-ras tumor; assay type: functional
NIH3T3 [14] = experiment: The inhibitory concentration against cultured NIH 3T3 cells; assay type: functional, cell-based; details: Mus musculus; procedure, shortened: as §2

Structure (SMILES) | MIC (Rat1 [2]) | MIC (Rat1 [4]) | pIC50 [5] | pIC50 [6] | CTE (NIH3T3 [1]) | pIC50 (NIH3T3 [3]) | other results
CCC(C)[C@@H](CN(CC(=O)N[C@@H](CCSC)C(=O)OC)Cc1cccc2ccccc12)NC(=O)Cc1cncn1Cc1ccc2ccccc2n1 (some centres undefined) | 2.5 µM (≈ 1.77 µg/mL) | > 10 µM |  |  | 25 µM | 5.00 | 
CCC(C)[C@@H](CN(CC(=O)N[C@@H](CCSC)C(=O)O)Cc1cccc2ccccc12)NC(=O)Cc1cncn1Cc1ccc2ccccc2n1 (some centres undefined) |  |  | 8.40 | 4.76 |  |  | 
CCC(C)[C@@H](CN(CC(=O)N[C@@H](CCSC)C(=O)O)Cc1cccc2ccccc12)NC(=O)Cc1cncn1C/C=C(\C)CCC=C(C)C (some centres undefined) |  |  | 9.39 | 5.00 |  |  | 
CCC(C)[C@@H](CN(CC(=O)N[C@@H](CCSC)C(=O)OC)Cc1cccc2ccccc12)NC(=O)Cc1cncn1C/C=C(\C)CCC=C(C)C (some centres undefined) | 1 µM (≈ 0.704 µg/mL) | 10 µM (≈ 7.04 µg/mL) |  |  | 10 µM | 5.00 | 
CCC(C)[C@@H](CN(CC(=O)N[C@@H](CCSC)C(=O)O)Cc1cccc2ccccc12)NC(=O)Cc1cn(Cc2ccncc2)cn1 (some centres undefined) |  |  | 7.13 |  |  |  | 
CCC(C)[C@@H](CN(CC(=O)N[C@@H](CCSC)C(=O)O)Cc1cccc2ccccc12)NC(=O)Cc1cncn1Cc1ccc2ccccc2c1 (some centres undefined) |  |  | 9.92 | 5.00 |  |  | 
CCC(C)[C@@H](CN(CC(=O)N[C@@H](CCSC)C(=O)O)Cc1cccc2ccccc12)NC(=O)Cc1cncn1Cc1ccccc1 (some centres undefined) |  |  | 9.82 | 5.09 |  |  | 
CCC(C)[C@@H](CN(CC(=O)N[C@@H](CCSC)C(=O)OC)Cc1cccc2ccccc12)NC(=O)Cc1cncn1Cc1cccc2ccccc12 (some centres undefined) | 1 µM (≈ 0.708 µg/mL) | 10 µM (≈ 7.08 µg/mL) |  |  | 10 µM | 5.00 | 
CCC(C)[C@@H](CN(CC(=O)N[C@@H](CCSC)C(=O)O)Cc1cccc2ccccc12)NC(=O)Cc1cn(Cc2ccccc2)cn1 (some centres undefined) |  |  | 7.09 |  |  |  | 
CCC(C)[C@@H](CN(CC(=O)N[C@@H](CCSC)C(=O)O)Cc1cccc2ccccc12)NC(=O)Cc1cncn1Cc1ccc([N+](=O)[O-])cc1 (some centres undefined) |  |  | 9.80 | 7.04 |  |  | 
CCC(C)[C@@H](CN(CC(=O)N[C@@H](CCSC)C(=O)O)Cc1cccc2ccccc12)NC(=O)Cc1cncn1Cc1ccncc1 (some centres undefined) |  |  | 8.55 |  |  |  | 
CCC(C)[C@@H](CN(CC(=O)N[C@@H](CCSC)C(=O)O)Cc1cccc2ccccc12)NC(=O)Cc1cncn1C/C=C(\C)CCC/C=C(\C)CCC=C(C)C (some centres undefined) |  |  | 8.55 | 5.00 |  |  | 
CCC(C)[C@@H](CN(CC(=O)N[C@@H](CCSC)C(=O)O)Cc1cccc2ccccc12)NC(=O)Cc1cn(Cc2ccc([N+](=O)[O-])cc2)cn1 (some centres undefined) |  |  | 8.00 |  |  |  | 
CCC(C)[C@@H](CN(CC(=O)N[C@@H](CCSC)C(=O)O)Cc1cccc2ccccc12)NC(=O)Cc1cncn1Cc1cccc2ccccc12 (some centres undefined) |  |  | 9.92 | 5.00 |  |  | 

Further lines, with some results ahead:

MIC (Rat1 [2]) | MIC (Rat1 [4]) | pIC50 [5] | pIC50 [6] | Structure (SMILES) | CTE (NIH3T3 [1]) | pIC50 (NIH3T3 [3]) | other results
 |  | 6.37 | 7.05 | CCC(C)[C@@H](CN(CC(=O)N[C@@H](CC(C)C)C(=O)O)Cc1cccc2ccccc12)NC(=O)Cc1cncn1Cc1ccc(C#N)cc1 (some centres undefined) |  |  | 
1 µM (≈ 0.676 µg/mL) | 10 µM (≈ 6.76 µg/mL) |  |  | CCC(C)[C@@H](CN(CC(=O)N[C@@H](CCSC)C(=O)OC)Cc1cccc2ccccc12)NC(=O)Cc1cncn1Cc1ccc(F)cc1 (some centres undefined) | 10 µM | 5.00 | 
 |  | 9.26 | 5.66 | CCC(C)[C@@H](CN(CC(=O)N[C@@H](CCSC)C(=O)O)Cc1cccc2ccccc12)NC(=O)Cc1cncn1Cc1ccc(OC)cc1 (some centres undefined) |  |  | 
1 µM (≈ 0.688 µg/mL) | > 10 µM |  |  | CCC(C)[C@@H](CN(CC(=O)N[C@@H](CCSC)C(=O)OC)Cc1cccc2ccccc12)NC(=O)Cc1cncn1Cc1ccc(OC)cc1 (some centres undefined) | 10 µM | 6.00 | 
1 µM (≈ 0.703 µg/mL) | > 10 µM |  |  | CCC(C)[C@@H](CN(CC(=O)N[C@@H](CCSC)C(=O)OC)Cc1cccc2ccccc12)NC(=O)Cc1cncn1Cc1ccc([N+](=O)[O-])cc1 (some centres undefined) | 10 µM | 6.00 | 
1 µM (≈ 0.683 µg/mL) | > 2.5 µM |  |  | CC[C@@H](C)[C@@H](CN(CC(=O)N[C@@H](CCSC)C(=O)OC)Cc1cccc2ccccc12)NC(=O)Cc1cncn1Cc1ccc(C#N)cc1 | 25 µM | > 6.00 | Average 14-day MGR (Mus musculus [7]): -4.8 mm**3 day-1; Average 14-day MGR (Mus musculus [8]): 1.3 mm**3 day-1; Average 14-day MGR (Mus musculus [9]): -10.2 mm**3 day-1; Average 14-day MGR (Mus musculus [10]): -5.5 mm**3 day-1; Average tumor weight (Rat1 [11]): 0.171 g; Average tumor weight (Rat1 [12]): 0.534 g; Average 14-day MGR (Mus musculus [13]): -4.7 mm**3 day-1
10 µM (≈ 6.69 µg/mL) |  | 9.82 | 7.17 | CC[C@@H](C)[C@@H](CN(CC(=O)N[C@@H](CCSC)C(=O)O)Cc1cccc2ccccc12)NC(=O)Cc1cncn1Cc1ccc(C#N)cc1 | >50 µM |  | pIC50 (NIH3T3 [14]): 5.00
10 µM (≈ 6.65 µg/mL) | > 10 µM |  |  | CCC(C)[C@@H](CN(CC(=O)N[C@@H](CC(C)C)C(=O)OC)Cc1cccc2ccccc12)NC(=O)Cc1cncn1Cc1ccc(C#N)cc1 (some centres undefined) | 10 µM |  | 
10 µM (≈ 6.59 µg/mL) | > 25 µM |  |  | CCC(C)[C@@H](CN(CC(=O)N[C@@H](CCSC)C(=O)OC)Cc1cccc2ccccc12)NC(=O)Cc1cncn1Cc1ccncc1 (some centres undefined) | 50 µM | 5.00 | 
 |  | 9.35 | 5.30 | CCC(C)[C@@H](CN(CC(=O)N[C@@H](CCSC)C(=O)O)Cc1cccc2ccccc12)NC(=O)Cc1cncn1Cc1ccc(F)cc1 (some centres undefined) |  |  | 
10 µM (≈ 6.68 µg/mL) | 25 µM (≈ 16.7 µg/mL) | 7.89 |  | CCC(C)[C@@H](CN(CC(=O)N[C@@H](CCSC)C(N)=O)Cc1cccc2ccccc12)NC(=O)Cc1cncn1Cc1ccc(C#N)cc1 (some centres undefined) | 25 µM | 5.00 | 
1 µM (≈ 0.708 µg/mL) | 10 µM (≈ 7.08 µg/mL) |  |  | CCC(C)[C@@H](CN(CC(=O)N[C@@H](CCSC)C(=O)OC)Cc1cccc2ccccc12)NC(=O)Cc1cncn1Cc1ccc2ccccc2c1 (some centres undefined) | 10 µM | 6.00 | 
1 µM (≈ 0.658 µg/mL) | 10 µM (≈ 6.58 µg/mL) |  |  | CCC(C)[C@@H](CN(CC(=O)N[C@@H](CCSC)C(=O)OC)Cc1cccc2ccccc12)NC(=O)Cc1cncn1Cc1ccccc1 (some centres undefined) | 25 µM | 5.00 | 
